Measurements taken from ChEMBL document CHEMBL4184277, “Substitution of terminal amide with 1H-1,2,3-triazole: Identification of unexpected class of potent antibacterial agents” (2018).
Converted amounts (≈) assume the structure as drawn. The source made the active and inactive calls. No cut-off for these calls is given here.

How the values were obtained:
[1] = biological target: T1, Cell division protein FtsZ (Staphylococcus aureus) (UniProt P0A031); assay: Inhibition of FtsZ in Staphylococcus aureus assessed as ballooning
T1 sequence (whole entry): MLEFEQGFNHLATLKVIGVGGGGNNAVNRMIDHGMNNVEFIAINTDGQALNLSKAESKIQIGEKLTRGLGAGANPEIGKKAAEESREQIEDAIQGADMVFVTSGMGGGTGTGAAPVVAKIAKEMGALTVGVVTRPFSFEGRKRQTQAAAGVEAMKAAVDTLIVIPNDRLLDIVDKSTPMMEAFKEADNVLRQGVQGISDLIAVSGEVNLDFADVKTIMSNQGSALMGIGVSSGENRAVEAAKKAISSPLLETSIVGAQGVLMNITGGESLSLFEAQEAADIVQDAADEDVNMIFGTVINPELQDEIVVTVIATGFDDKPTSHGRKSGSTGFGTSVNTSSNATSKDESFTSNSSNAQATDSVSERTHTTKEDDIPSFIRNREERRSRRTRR

Staphylococcus aureus [2] = assay: Antibacterial activity against Staphylococcus aureus ATCC 25923 after 24 hrs by broth microdilution method; assay type: functional; conditions: ATCC 25923, 24 h
Summary of the method: (§1)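 Broth microdilution run to the standard NCCLS-recommended procedure, applied to all newly synthesized compounds, with a panel that included four Gram-positive strains.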

Escherichia coli = assay: Antibacterial activity against Escherichia coli ATCC 25922 after 24 hrs by broth microdilution method; assay type: functional; conditions: ATCC 25922, 24 h; summary of the method: as §1
Klebsiella pneumoniae = assay: Antibacterial activity against Klebsiella pneumoniae ATCC 700603 after 24 hrs by broth microdilution method; assay type: functional; conditions: Klebsiella pneumoniae, 700603, 24 h; summary of the method: as §1
Staphylococcus aureus [3] = assay: Antibacterial activity against penicillin-resistant Staphylococcus aureus after 24 hrs by broth microdilution method; assay type: functional
Bacillus subtilis = assay: Antibacterial activity against Bacillus subtilis ATCC 9372 after 24 hrs by broth microdilution method; assay type: functional; conditions: ATCC 9372, 24 h; summary of the method: as §1
Staphylococcus aureus [4] = assay: Antibacterial activity against methicillin-resistant Staphylococcus aureus ATCC 43300 after 24 hrs by broth microdilution method; assay type: functional; conditions: ATCC 43300, 24 h
[5] = biological target: T2, Cell division protein FtsZ (Bacillus subtilis) (UniProt A5Z1V5); assay: Inhibition of FtsZ in Bacillus subtilis ATCC 9372 assessed as filamentation
T2 sequence (whole entry): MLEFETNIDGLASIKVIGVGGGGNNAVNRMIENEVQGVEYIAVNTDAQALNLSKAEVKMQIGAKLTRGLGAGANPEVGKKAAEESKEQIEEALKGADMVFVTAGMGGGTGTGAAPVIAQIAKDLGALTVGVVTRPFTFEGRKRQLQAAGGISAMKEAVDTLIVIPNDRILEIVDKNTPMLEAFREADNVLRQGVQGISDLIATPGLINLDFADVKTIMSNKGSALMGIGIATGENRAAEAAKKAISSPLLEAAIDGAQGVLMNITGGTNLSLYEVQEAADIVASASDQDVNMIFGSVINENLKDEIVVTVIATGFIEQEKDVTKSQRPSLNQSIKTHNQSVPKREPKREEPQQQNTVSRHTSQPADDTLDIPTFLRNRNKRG

[6] = biological target: T2, Cell division protein FtsZ (Bacillus subtilis); assay: Inhibition of FtsZ in Bacillus subtilis ATCC 9372 assessed as filamentation at 1 ug/ml

SMILES | inhibition [1] | MIC (Staphylococcus aureus [2]) [µg/mL] | MIC (Escherichia coli) [µg/mL] | MIC (Klebsiella pneumoniae) [µg/mL] | MIC (Staphylococcus aureus [3]) [µg/mL] | MIC (Bacillus subtilis) [µg/mL] | MIC (Staphylococcus aureus [4]) [µg/mL] | inhibition [5] | inhibition [6]
CCCCCCCCOc1cccc(-c2c[nH]nn2)c1 | Active | 4 (≈ 14.6 µM) | > 64 | 4 (≈ 14.6 µM) | 4 (≈ 14.6 µM) | 2 (≈ 7.32 µM) | 4 (≈ 14.6 µM) | inactive | –
NC(=O)c1c(F)ccc(OCc2nc3cc(Cl)cnc3s2)c1F | – | 0.5 (≈ 1.41 µM) | > 64 | 0.25 (≈ 0.703 µM) | 0.5 (≈ 1.41 µM) | 0.25 (≈ 0.703 µM) | 1 (≈ 2.81 µM) | – | –
Fc1ccc(OCCCCOc2ccc(Cl)cc2)c(F)c1-c1c[nH]nn1 | – | > 64 | > 64 | > 64 | > 64 | > 64 | > 64 | – | –
Fc1ccc(OCc2cccc(Cl)c2)c(F)c1-c1c[nH]nn1 | – | 16 (≈ 49.7 µM) | > 64 | > 64 | 16 (≈ 49.7 µM) | 16 (≈ 49.7 µM) | 8 (≈ 24.9 µM) | – | –
Cc1cccc(COc2ccc(F)c(-c3c[nH]nn3)c2F)c1 | – | 32 (≈ 106 µM) | > 64 | 64 (≈ 212 µM) | 32 (≈ 106 µM) | 32 (≈ 106 µM) | 16 (≈ 53.1 µM) | – | –
Fc1ccc(OCc2nc(-c3ccc(Cl)cc3)c(Br)o2)c(F)c1-c1c[nH]nn1 | – | > 64 | > 64 | > 64 | > 64 | > 64 | > 64 | – | –
CCCCC(CC)COc1cccc(Cn2cncn2)c1 (racemic) | Active | 16 (≈ 55.7 µM) | > 64 | 16 (≈ 55.7 µM) | 32 (≈ 111 µM) | 16 (≈ 55.7 µM) | 32 (≈ 111 µM) | inactive | –
CCCCC(CC)COc1cccc(C(N)=O)c1 (racemic) | – | 16 (≈ 64.2 µM) | > 64 | 8 (≈ 32.1 µM) | 16 (≈ 64.2 µM) | 16 (≈ 64.2 µM) | 16 (≈ 64.2 µM) | – | –
Fc1cccc(COc2ccc(F)c(-c3c[nH]nn3)c2F)c1 | – | 64 (≈ 210 µM) | > 64 | > 64 | 64 (≈ 210 µM) | > 64 | > 64 | – | –
CCCCC(CC)COc1ccc(F)c(C(N)=O)c1F (stereo not given) | – | 4 (≈ 14 µM) | > 64 | 4 (≈ 14 µM) | 8 (≈ 28 µM) | 2 (≈ 7.01 µM) | 2 to 4 (≈ 7.01 to 14 µM) | – | –
Fc1ccc(OCc2ccc(Cl)cc2)c(F)c1-c1c[nH]nn1 | – | > 64 | > 64 | > 64 | > 64 | > 64 | > 64 | – | –
Cc1ccc(COc2ccc(F)c(-c3c[nH]nn3)c2F)cc1 | – | 32 (≈ 106 µM) | > 64 | > 64 | 32 (≈ 106 µM) | 32 (≈ 106 µM) | 16 (≈ 53.1 µM) | – | –
Clc1ccc(COc2cccc(Cn3cncn3)c2)cc1 | – | > 64 | > 64 | 64 (≈ 214 µM) | > 64 | > 64 | > 64 | – | –
Cc1ccc(COc2cccc(-c3c[nH]nn3)c2)cc1 | – | 32 (≈ 121 µM) | > 64 | > 64 | > 64 | > 64 | > 64 | – | –
Clc1cccc(COc2cccc(-c3c[nH]nn3)c2)c1 | – | 16 (≈ 56 µM) | > 64 | 16 (≈ 56 µM) | 32 (≈ 112 µM) | 16 (≈ 56 µM) | 16 (≈ 56 µM) | – | –
CCCCC(CC)COc1cccc(-c2nnco2)c1 (racemic) | – | 32 (≈ 117 µM) | > 64 | 16 (≈ 58.3 µM) | – | 16 (≈ 58.3 µM) | – | – | –
NC(=O)c1c(F)ccc(OCC2COc3ccc(Cl)cc3O2)c1F (stereo not given) | – | – | – | – | – | – | 0.5 (≈ 1.41 µM) | – | –
NC(=O)c1c(F)ccc(OCc2nc(-c3ccc(Cl)cc3)c(Br)o2)c1F | – | – | – | – | – | – | 0.06 (≈ 0.135 µM) | – | –
CCCCC(CC)COc1ccccc1-c1c[nH]nn1 (stereo not given) | Active | 8 (≈ 29.3 µM) | > 64 | 8 (≈ 29.3 µM) | 8 (≈ 29.3 µM) | 8 (≈ 29.3 µM) | 8 (≈ 29.3 µM) | inactive | –
O=c1[nH]nc(-c2cccc(OCc3ccccc3)c2)o1 | – | > 64 | > 64 | > 64 | > 64 | > 64 | > 64 | – | –

SMILES | inhibition [1] | MIC (Staphylococcus aureus [2]) [µg/mL] | MIC (Escherichia coli) [µg/mL] | MIC (Klebsiella pneumoniae) [µg/mL] | MIC (Staphylococcus aureus [3]) [µg/mL] | MIC (Bacillus subtilis) [µg/mL] | MIC (Staphylococcus aureus [4]) [µg/mL] | inhibition [5] | inhibition [6]
CCCCC(CC)COc1cccc(-c2ncno2)c1 (racemic) | – | > 64 | > 64 | > 64 | > 64 | > 64 | > 64 | – | –
CCCCC(CC)COc1ccc(F)c(-c2c[nH]nn2)c1F (racemic) | – | 8 (≈ 25.9 µM) | > 64 | 8 (≈ 25.9 µM) | 8 (≈ 25.9 µM) | 4 (≈ 12.9 µM) | 4 (≈ 12.9 µM) | – | –
CCCCC(CC)COc1cccc(-c2n[nH]c(=O)o2)c1 (racemic) | Active | 4 (≈ 13.8 µM) | > 64 | 4 (≈ 13.8 µM) | 8 (≈ 27.6 µM) | 4 (≈ 13.8 µM) | 8 (≈ 27.6 µM) | inactive | –
CCCCC(CC)COc1cccc(-c2cnn(C)n2)c1 (stereo not given) | – | > 64 | > 64 | > 64 | > 64 | > 64 | > 64 | – | –
CCCCC(CC)COc1cccc(-c2c[nH]nn2)c1 (racemic) | Active | 2 (≈ 7.32 µM) | > 64 | 4 (≈ 14.6 µM) | 4 (≈ 14.6 µM) | 2 (≈ 7.32 µM) | 4 (≈ 14.6 µM) | – | inactive
CCCCC(CC)COc1ccc(-c2c[nH]nn2)cc1 (stereo not given) | Active | 4 (≈ 14.6 µM) | > 64 | 4 (≈ 14.6 µM) | 4 (≈ 14.6 µM) | 2 (≈ 7.32 µM) | 4 (≈ 14.6 µM) | inactive | –
CCCCC(CC)COc1cccc(-c2cn(C)nn2)c1 (stereo not given) | – | 64 (≈ 223 µM) | > 64 | 4 (≈ 13.9 µM) | > 64 | 32 (≈ 111 µM) | 32 (≈ 111 µM) | – | –
Cc1cccc(COc2cccc(Cn3cncn3)c2)c1 | – | > 64 | > 64 | > 64 | > 64 | > 64 | > 64 | – | –
Fc1ccc(OCc2nc3cc(Cl)cnc3s2)c(F)c1-c1c[nH]nn1 | – | > 64 | > 64 | > 64 | > 64 | > 64 | > 64 | – | –
c1ccc(COc2cccc(-c3c[nH]nn3)c2)cc1 | – | > 64 | > 64 | 64 (≈ 255 µM) | > 64 | > 64 | > 64 | – | –
Clc1cccc(COc2cccc(Cn3cnnn3)c2)c1 | – | > 64 | > 64 | > 64 | > 64 | > 64 | > 64 | – | –
Clc1ccc(OCCCCOc2cccc(-c3c[nH]nn3)c2)cc1 | – | > 64 | > 64 | > 64 | > 64 | > 64 | > 64 | – | –
Cc1ccc(COc2cccc(Cn3cncn3)c2)cc1 | – | > 64 | > 64 | > 64 | > 64 | > 64 | > 64 | – | –
Clc1cccc(COc2cccc(Cn3cncn3)c2)c1 | – | > 64 | > 64 | 64 (≈ 214 µM) | > 64 | > 64 | > 64 | – | –
CCOc1cccc(-c2c[nH]nn2)c1 | – | > 64 | > 64 | > 64 | > 64 | > 64 | > 64 | – | –
Cc1cccc(COc2cccc(-c3c[nH]nn3)c2)c1 | – | 32 (≈ 121 µM) | > 64 | 32 (≈ 121 µM) | 32 (≈ 121 µM) | 32 (≈ 121 µM) | 16 (≈ 60.3 µM) | – | –
O=[N+]([O-])c1ccc(COc2cccc(Cn3cncn3)c2)cc1 | – | > 64 | > 64 | > 64 | > 64 | > 64 | > 64 | – | –
CCCCC(CC)COc1cccc(-c2cnnn2C)c1 (stereo not given) | – | 64 (≈ 223 µM) | > 64 | 16 (≈ 55.7 µM) | > 64 | 64 (≈ 223 µM) | > 64 | – | –
CCCCC(CC)COc1cccc(Cn2cnnn2)c1 (racemic) | – | > 64 | > 64 | 8 (≈ 27.7 µM) | > 64 | > 64 | > 64 | – | –
Clc1ccc(COc2cccc(-c3c[nH]nn3)c2)cc1 | – | > 64 | > 64 | > 64 | > 64 | > 64 | > 64 | – | –
